The text below walks through data of ChEMBL document CHEMBL1649065, “Solomonsterols A and B from Theonella swinhoei. The first example of C-24 and C-23 sulfated sterols from a marine source endowed with a PXR agonistic activity” (J Med Chem, 2011).

Data set [1] addresses T1, PXR (nuclear receptor subfamily 1 group I member 2) (Homo sapiens, UniProt O75469).
T1 sequence (O75469 whole entry): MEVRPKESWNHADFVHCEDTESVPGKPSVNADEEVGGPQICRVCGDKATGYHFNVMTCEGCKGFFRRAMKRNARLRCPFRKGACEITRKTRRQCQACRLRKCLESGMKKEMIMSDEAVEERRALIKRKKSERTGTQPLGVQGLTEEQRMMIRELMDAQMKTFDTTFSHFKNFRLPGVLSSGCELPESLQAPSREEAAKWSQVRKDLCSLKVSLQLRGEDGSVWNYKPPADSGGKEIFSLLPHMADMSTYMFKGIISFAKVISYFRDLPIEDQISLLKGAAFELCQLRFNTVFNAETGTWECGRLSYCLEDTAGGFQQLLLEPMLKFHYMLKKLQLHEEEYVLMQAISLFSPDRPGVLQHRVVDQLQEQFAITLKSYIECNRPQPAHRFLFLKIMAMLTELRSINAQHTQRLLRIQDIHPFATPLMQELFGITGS
The data set is described as follows: Transactivation of PXR in human HepG2 cells assessed as induction of luciferase activity at 50 uM by luciferase reporter gene assay relative to control. The settings on record: read-out: FC. Background: A reporter such as luciferase makes a cellular process visible.

For data set [2], the system named is RAW264.7. Description: Immunomodulatory activity in mouse RAW264.7 cells assessed as inhibition of IL1-beta mRNA expression at 50 uM by RT-PCR analysis. The data set is classed as functional. The method in brief: (§1)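 RAW264.7 macrophages incubated 24 h with 10 and 50 μM plus bacterial LPS; total RNA extracted with TRIZOL, 50 ng template amplified by SYBR Green real-time PCR (0.2 μM each primer, 40 cycles), triplicate reactions; CT normalised to GAPDH, relative expression as 2^-ΔΔCT.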

For data set [3], the target named is T2, Nuclear receptor subfamily 1 group I member 2 (Homo sapiens, UniProt O75469).
T2 sequence (O75469 whole entry): T1 sequence (O75469 whole entry)
The data set is described as follows: Induction of PXR-mediated MDR1 gene expression in human HepG2 cells at 50 uM by RT-PCR analysis. The settings on record: hepg2, 50 µM. The class given is cell-based. The method in brief:
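HepG2 hepatocytes treated with compound; mRNA quantified by SYBR Green real-time PCR in triplicate, CT normalised to GAPDH, relative expression computed as 2^-ΔΔCT.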

The subject of data set [4] is RAW264.7. Description: Cytotoxicity against mouse RAW264.7 cells at 10 to 50 uM. The data set is classed as cell-based. The settings on record: raw264.7, 50 µM. The method in brief:
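Murine macrophages exposed to 10 and 50 μM in presence of bacterial LPS; at end of experiment viability scored by trypan blue exclusion.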

Data set [5] has as its system RAW264.7. The data set is described as follows: Immunomodulatory activity in mouse RAW264.7 cells assessed as effect on TNFalpha mRNA expression at 10 to 50 uM by RT-PCR analysis. The class given is functional, cell-based. The method in brief:
as §1

Each structure is given as a SMILES string. Calls of active or inactive are those of the source. No cut-off for these calls is given here.

For orientation: inhibition means the drop in the measured response relative to a control, in per cent. For `C[C@H](CCCOS(=O)(=O)[O-])[C@H]1CC[C@H]2[C@@H]3CC[C@H]4C[C@H](OS(=O)(=O)[O-])[C@@H](OS(=O)(=O)[O-])C[C@]4(C)[C@H]3CC[C@]12C.[Na+].[Na+].[Na+]` [SOLOMONSTEROL A], the fold induction at 50 µM in data set [1] turned out to be 4. For the same molecule, the inhibition at 50 µM in data set [2] came to 50%. Besides, the Activity result in data set [3] is reported as “Active”; in data set [4], “Non-toxic”. In data set [5], the outcome was inactive.
Consider `C[C@H](CCOS(=O)(=O)[O-])[C@H]1CC[C@H]2[C@@H]3CC[C@H]4C[C@H](OS(=O)(=O)[O-])[C@@H](OS(=O)(=O)[O-])C[C@]4(C)[C@H]3CC[C@]12C.[Na+].[Na+].[Na+]` [SOLOMONSTEROL B], for which the fold induction at 50 µM in data set [1] is 4. For the same molecule, the inhibition at 50 µM in data set [2] is 50%. The Activity entry in data set [3] is “Active”; in data set [4] it was “Non-toxic”. For the same molecule, the outcome in data set [5] was inactive.
